Experimental data collected from several papers.
Each line is one published result; the experiments were not run side by side.
Target: Mitogen-activated protein kinase kinase kinase 9 (MAP3K9, Homo sapiens, UniProt P80192)

SMILES | observed | technique | tested at | remaining binding [%]
CN(C)C(=O)Cn1cc(-c2nc([C@@](C)(c3ccc(-c4cnc(N)nc4)cc3)C3CC3)no2)cn1 | cell-free assay | competition with immobilised ligand | 1 µM | 100
COc1ncc2cc3ccccc3nc2c1C#N | cell-free assay | competition with immobilised ligand | 5 µM | 97
O=C(c1ccc(Nc2nccc(-c3cc4ccccc4s3)n2)cc1)N1CCC(N2CCCC2)CC1 | binding | competition with immobilised ligand | 1 µM | 27
Cc1cnn2ncc(-c3ccnc(N(C)C)n3)c2c1 | binding |  | 1 µM | 100
O=C(NCCCN1CCOCC1)c1ccc(Nc2ncc(Cl)c(-c3ccc(Cl)s3)n2)cc1 | binding | competition with immobilised ligand | 1 µM | 11
FC(F)(F)Oc1cccc(-c2cnc3ccc(-c4ccncc4)nn23)c1 | cell-free assay | competition with immobilised ligand | 5 µM | 77
C[C@@]1(Cc2ccc(C#N)cc2)C(=O)N(c2cc(Cl)cc(Cl)c2)c2ncc(C(=O)NC3(c4nc(C5CCC5)no4)CC3)n21 | cell-free assay | competition with immobilised ligand | 1 µM | 100
CNC(=O)[C@@H]1CC[C@@H](n2c(-c3ccc4cnccc4c3)nc3ccc(C(=O)NCc4cccc(C(N)=O)c4)cc32)C1 | binding | competition with immobilised ligand | 1 µM | 100
O=C(c1ccc(Nc2ncc(Cl)c(-c3ccc(Cl)s3)n2)cc1)N1CCC(N2CCCC2)CC1 | binding | competition with immobilised ligand | 1 µM | 8.9
c1cnn2ncc(-c3ccnc(N4CCC45COC5)n3)c2c1 | binding |  | 1 µM | 85
C[C@@H](c1ccc(-n2cnc3c(N)ncnc32)cc1)N1CCc2nn(C)c(Cc3ccccc3)c2C1=O | binding | competition with immobilised ligand | 0.1 µM | 95
O=C(NCC1CCOCC1)c1n[nH]cc1NC(=O)c1c(F)cccc1F | binding | competition with immobilised ligand | 1 µM | 100
Nc1c(C(=O)NCc2ccc(C(=O)NCCCC3CCCCC3)cc2)cnn1-c1ccccc1 | cell-free assay | competition with immobilised ligand | 0.1 µM | 96
CCN1CCN(Cc2ccc(C(=O)Nc3ccc(C)c(Oc4ccc5c(c4)CC(=O)N5)c3)cc2C(F)(F)F)CC1 | binding | competition with immobilised ligand | 1 µM | 100
C[C@@H]1CN(c2ccc3ncc(-c4ccc5[nH]nc(C6CC6)c5c4)n3n2)C[C@H](C)O1 | binding | competition with immobilised ligand | 0.5 µM | 100
Cc1nccc(COC(=O)N2C[C@@H]3[C@@H](CNC(=O)c4ccc5[nH]nnc5c4)[C@@H]3C2)n1 | cell-free assay | competition with immobilised ligand | 1 µM | 89
CN(CCCC(F)(F)F)c1nccc(-c2cnn3ncccc23)n1 | binding |  | 1 µM | 88
CN(C)c1ncnc(-c2ccc3nc(Nc4cc(CN5CCN(C(=O)CC(F)(F)F)CC5)ccn4)[nH]c3c2)c1Cl | cell-free assay | competition with immobilised ligand | 1 µM | 90
C[C@@H]1CCN(c2nccc(-c3cnn4ncccc34)n2)C1 | binding |  | 1 µM | 100
N#Cc1ccc(Nc2ccc3[nH]c(=O)[nH]c3c2)c(Cl)c1 | cell-free assay | competition with immobilised ligand | 1 µM | 100
CN(C)c1nccc(-c2cnn3ncccc23)n1 | binding |  | 1 µM | 100
N#Cc1ccccc1CSc1nnc2c(n1)[nH]c1ccccc12 | binding | competition with immobilised ligand | 10 µM | 98
c1cncc(-c2cccc(Nc3nccc(NC4CCCCC4)n3)c2)c1 | binding | competition with immobilised ligand | 10 µM | 19
N[C@H]1CCN(c2nccc(-c3cnn4ncccc34)n2)C1 | binding |  | 1 µM | 87
COc1cc(-c2cn(C3CCc4c(F)cccc4N(CC(F)(F)F)C3=O)nn2)ccc1-n1cnc(C)c1 (stereo not shown) | cell-free assay | competition with immobilised ligand | 1 µM | 100
